# Experimental data taken from ChEMBL document CHEMBL2407056, “3-(Oxazolo[4,5-b]pyridin-2-yl)anilides as a novel class of potent inhibitors for the kinetoplastid Trypanosoma brucei, the causative agent for human African trypanosomiasis” (Eur J Med Chem, 2013).
# Assays:
# Leishmania donovani [1] = experiment: Antimicrobial activity against Leishmania donovani MHOM/ET/67/L82 amastigote form after 70 hrs by Alamar blue assay; format: functional, organism-based; details: MHOM/ET/67/L82, 70 h
# In short: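 Axenic amastigotes grown at 37 °C in SM medium pH 5.4 with 10% heat-inactivated FBS, 5% CO2; 10⁵ parasites per well exposed to eleven 3-fold dilutions (100 to 0.002 µg/mL) for 70 h. Alamar Blue (resazurin) added for 2–4 h, fluorescence read at ex 536/em 588 nm. IC50 by linear regression from sigmoidal curves; miltefosine control.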
# [2] = Intrinsic clearance in human liver microsomes at 1 uM after 60 mins by LC-MS analysis; format: ADME, Microsome; details: read-out: CLH
# In short: (§1)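 Compound at 1 µM final (1 in 500 dilution of stock) incubated at 37 °C with human liver microsomes in 0.1 M phosphate buffer pH 7.4, 0.4 mg/mL protein. First-order depletion rate from exponential decay fit used to derive in vitro CLint and half-life; predicted hepatic extraction ratio from scaled CLint with liver blood flow 20.7 mL/min/kg.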
# [3] = Selectivity index, ratio of IC50 for HEK293 cells to IC50 for Trypanosoma brucei brucei 427 bloodstream form; format: toxicity, cell-based; details: human, read-out: Ratio IC50
# In short: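 HEK293 cells (55 µL of 72,727 cells/mL in DMEM + 10% FCS) in 384-well plates, 24 h at 37 °C/5% CO2. Drug diluted 1:21 from DMSO, final 83.34 to 0.0004 µM, 48 h. […] SI relative to T. b. brucei.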
# [4] = tested on: Trypanosoma brucei rhodesiense; experiment: Antitrypanosomal activity against Trypanosoma brucei rhodesiense STIB 900 bloodstream form after 70 hrs by Alamar blue assay; format: functional, organism-based; details: STIB 900, 70 h
# In short: (§2)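 Bloodstream forms (4×10³/well) in MEM with 25 mM HEPES, extra glucose, non-essential amino acids, 0.2 mM 2-mercaptoethanol, 1 mM pyruvate and 15% heat-inactivated horse serum. Eleven 3-fold dilutions from 100 to 0.002 µg/mL, 70 h at 37 °C/5% CO2; Alamar Blue 2 h, fluorescence at ex 536/em 588 nm; IC50 by linear regression; melarsoprol control. SI relative to L6 cells.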
# [5] = Half life in human liver microsomes at 1 uM by LC-MS analysis; format: ADME, Microsome; in short: as §1
# [6] = Selectivity index, ratio of IC50 for rat L6 cells to IC50 for Trypanosoma cruzi Tulahuen C2C4 amastigote stage; format: toxicity, cell-based; details: read-out: Ratio IC50
# [7] = Kinetic solubility of the compound in phosphate buffer at pH 6.5 by nephelometry; format: physicochemical; details: read-out: Kinetic_solubility
# In short: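 DMSO stocks spiked into pH 6.5 phosphate buffer or 0.01 M HCl (about pH 2.0), final DMSO 1% (v/v). Solubility range determined by nephelometry.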
# L6 = experiment: Cytotoxicity against rat L6 cells after 70 hrs by Alamar blue assay; format: cell-based; details: L6, 70 h
# In short: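 4000 L-6 cells per well in RPMI 1640 with L-glutamine and 10% FBS. Eleven 3-fold dilutions from 100 to 0.002 µg/mL for 70 h; Alamar Blue 2 h, fluorescence at ex 536/em 588 nm. IC50 by linear regression from sigmoidal curves; podophyllotoxin control.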
# [8] = tested on: Trypanosoma brucei brucei; experiment: Antitrypanosomal activity against Trypanosoma brucei brucei 427 bloodstream form after 48 hrs by Alamar blue assay; format: functional, organism-based; details: Trypanosoma brucei, 427, 48 h
# In short: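 Bloodstream parasites in 384-well plates, 24 h preincubation at 37 °C/5% CO2. DMSO dilutions diluted 1:21 in DMEM and added to give final 41.67 to 0.0004 µM; 48 h incubation. 70% Alamar Blue in HMI-9 + 10% FCS added, 2 h at 37 °C then 22 h at room temperature; read at ex 535/em 590 nm.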
# [9] = Selectivity index, ratio of IC50 for rat L6 cells to IC50 for Trypanosoma brucei rhodesiense STIB 900 bloodstream form; format: toxicity, cell-based; details: read-out: Ratio IC50; in short: as §2
# Plasmodium falciparum = experiment: Antimicrobial activity against Plasmodium falciparum NF54 infected in human RBC after 48 hrs by [3H]hypoxanthine incorporation assay; format: functional, organism-based
# In short: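 Erythrocytic stage, drug-sensitive strain, in hypoxanthine-free RPMI 1640 with HEPES, NaHCO3, neomycin, Albumax, human A+ red cells at 2.5% haematocrit, 0.3% parasitaemia. Eleven 3-fold dilutions from 100 to 0.002 µg/mL; 37 °C, 4% CO2/3% O2/93% N2. ³H-hypoxanthine added at 48 h, further 24 h, then harvested and scintillation-counted. IC50 by linear regression; chloroquine control.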
# [10] = Kinetic solubility of the compound in phosphate buffer at pH 2 by nephelometry; format: physicochemical; details: read-out: Kinetic_solubility
# Trypanosoma cruzi = experiment: Antitrypanosomal activity against Trypanosoma cruzi Tulahuen C2C4 amastigotes infected in rat L6 cells after 96 hrs by beta-galactosidase reporter gene assay; format: functional, organism-based; details: Tulahuen C2C4, L6, 96 h
# In short: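 L-6 cells (2000/well, RPMI 1640 + 10% FBS, 2 mM L-glutamine) infected after 24 h with 5000 LacZ-expressing trypomastigotes. At 48 h the medium was replaced with eleven 3-fold drug dilutions (100 to 0.002 µg/mL). After 96 h, CPRG/Nonidet substrate added, colour read at 540 nm after 2–6 h. IC50 by linear regression from sigmoidal curves; benznidazole control.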
# [11] = Partition coefficient, log D of the compound at pH 7.4 by HPLC analysis; format: physicochemical; details: octanol/water
# In short: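 Chromatographic gradient HPLC: mobile phase 50 mM ammonium acetate pH 7.4 (or ammonium formate pH 3.0) with an acetonitrile gradient of 0–100% over 10 min; UV detection at 220 and 254 nm.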
# Leishmania donovani [12] = experiment: Antimicrobial activity against Leishmania donovani amastigote form infected in mouse peritoneal macrophage after 96 hrs by Giemsa staining method; format: functional, organism-based
# In short: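 Mouse peritoneal macrophages (4×10⁴/well, RPMI 1640 + 10% heat-inactivated FBS) infected after 24 h with 1.2×10⁵ axenic amastigotes; free parasites removed at 4 h, drug dilutions added next day. After 96 h, methanol fixation and 10% Giemsa staining; infected and non-infected macrophages counted, % reduction in parasite burden vs controls, IC50 by linear regression; miltefosine control.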
Structure (SMILES),IC50 (Leishmania donovani [1]) [nM],microsomal CLint at 1 µM [2] [µL/min/mg],selectivity ratio [3],IC50 [4] [nM],half-life at 1 µM [5] [min],selectivity ratio [6],solubility kinetic [7] [µg/mL],IC50 (L6) [nM],IC50 [8] [nM],selectivity ratio [9],IC50 (Plasmodium falciparum) [nM],solubility kinetic [10] [µg/mL],IC50 (Trypanosoma cruzi) [nM],logD [11],IC50 (Leishmania donovani [12]) [nM]
O=C(Nc1ccc(Cl)c(-c2nc3ncccc3o2)c1)c1ccco1,1800,258,> 345,590,7,99,1.6,23000,220,39,7800,1.6,230,2.7,–
O=C(Nc1ccc(Cl)c(-c2nc3ncccc3o2)c1)c1ccoc1,340,–,160,91,–,–,–,65000,300,> 700,4900,–,260,–,12000
